Measurements as given in paper PMC4257570 (Basic & Clinical Pharmacology & Toxicology, 2014).
“And” between values parts separate entries of the source, which are not always exact repeats. Identical values can stand only once. One block for each molecule: values may come before it.

Experiments:
[1] = ref unpublished data; cited from earlier work
[2] = Population pharmacokinetic analysis; type: in vivo, human
Summary of the method: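 Oral doses were 2.5–75 mg single and 2.5–60 mg/day multiple; only vortioxetine-alone data from interaction studies were used. Models were two-compartment with lag time and first-order absorption and elimination (one- and three-compartment also tested). Covariates, including CYP genotype-inferred metaboliser status, were added forward then deleted backward. Bootstrap gave 95% CIs.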

[3] = cited from earlier work
[4] = cited from earlier work; remark: listed apart in the source
[5] = no reference given; cited from earlier work
[6] = non-compartmental analysis, healthy young subjects

SMILES: Cc1cc(C(=O)O)ccc1Sc1ccccc1N1CCNCC1 [Lu AA34443, 3-methyl-4-(2-piperazine-1-yl-phenylsulfanyl)-benzoic acid]
- Crossing of the blood–brain barrier [1]: incapable of crossing the blood–brain barrier

- CL/F of CYP2C19 EMs relative to PMs ([2]; CYP2C19 EM vs PM): 1.4 times
- Oral clearance (CL/F), estimate ([2]; CYP2D6-inferred extensive metabolisers (EM), final model): 34.1 L/h
- Oral clearance (CL/F), estimate ([2]; CYP2D6-inferred intermediate metabolisers (IM), final model): 26.6 L/h
- Oral clearance (CL/F), estimate ([2]; CYP2D6-inferred poor metabolisers (PM), final model): 18.1 L/h
- Oral clearance (CL/F), estimate ([2]; CYP2D6-inferred ultra metabolisers (UM), final model): 52.9 L/h
- CL/F of CYP2D6 extensive metabolisers relative to poor metabolisers ([2]; CYP2D6 EM vs PM): 1.9 times
- Oral clearance (CL/F), population mean ([2]; all healthy subjects, oral dosing, from the base model): 32.7 L/h and 33 L/h
- Absorption rate constant (ka), estimate ([2]; final model): 0.142 h⁻¹
- Interindividual variability (IIV) of CL/F ([2]; final model): 42%
- Interindividual variability (IIV) of V2/F ([2]; final model): 31%
- Interindividual variability (IIV) of ka ([2]; final model): 51%
- Lag-time (ALAG), estimate ([2]; final model): 0.781 h
- Volume of distribution, peripheral comp (V3/F), estimate ([2]; final model): 661 L
- Age on CL/F ([2]; final model, covariate effect): 0.277 L/hr/yr
- Height on V2/F ([2]; final model, covariate effect): 17.4 L/cm
- half-life ([2]; human, plasma, im, Estimated mean t1/2, CYP2D6-inferred metabolic status IM): 73 h
- Vd/F ([2]; human, plasma, oral): 1970 L
- half-life ([2]; human, plasma, oral, Estimated mean t1/2, CYP2D6-inferred metabolic status EM): 60 h
- half-life ([2]; human, plasma, oral, Estimated mean t1/2, CYP2D6-inferred metabolic status PM): 104 h
- half-life ([2]; human, plasma, oral, Estimated mean t1/2, CYP2D6-inferred metabolic status UM): 42 h
- V2/F, population mean ([2]; men, sex as only covariate): 1940 L
- Sum of the central and peripheral volumes of distribution (V2/F + V3/F) ([2]; population mean, oral administration): 2600 L
- Higher exposure in a subject compared with the population mean ([2]; subject vs population mean of 44 years): ≤ 40%
- CL/F, population mean ([2]; women, sex as only covariate): 30 L/h
- V2/F, population mean ([2]; women, sex as only covariate): 1810 L
SMILES: Br.Cc1ccc(Sc2ccccc2N2CCNCC2)c(C)c1 [vortioxetine, 1-[2-(2,4-dimethyl-phenylsulfanyl)-phenyl]-piperazine hydrobromide]
- Absolute bioavailability for oral administration [3]: 75%
- Clearance (oral clearance) [3, 6]: 47 L/h
- Elimination half-life [3, 6]: 57 h
- Change of CL/F of vortioxetine when co-administered with bupropion ([4]; bupropion (CYP2D6 inhibitor)): reduced approximately by half
- Increase of vortioxetine exposure with co-administration of bupropion ([4]; bupropion (CYP2D6 inhibitor)): approximately 2 fold
- Decrease of AUC of vortioxetine with co-administration of rifampicin ([4]; rifampicin (broad CYP inducer)): 72%
- Effect of co-administration of omeprazole on vortioxetine steady-state exposure ([4]; single dose of omeprazole (CYP2C19 inhibitor)): no effects
- Renal clearance [5]: negligible
